{"data": "Measurements collected from several papers", "target": "Serine/threonine-protein kinase DCLK3 (DCLK3, Homo sapiens, UniProt Q9C098)", "Sequence (Q9C098 1-648, as in one of the studies)": "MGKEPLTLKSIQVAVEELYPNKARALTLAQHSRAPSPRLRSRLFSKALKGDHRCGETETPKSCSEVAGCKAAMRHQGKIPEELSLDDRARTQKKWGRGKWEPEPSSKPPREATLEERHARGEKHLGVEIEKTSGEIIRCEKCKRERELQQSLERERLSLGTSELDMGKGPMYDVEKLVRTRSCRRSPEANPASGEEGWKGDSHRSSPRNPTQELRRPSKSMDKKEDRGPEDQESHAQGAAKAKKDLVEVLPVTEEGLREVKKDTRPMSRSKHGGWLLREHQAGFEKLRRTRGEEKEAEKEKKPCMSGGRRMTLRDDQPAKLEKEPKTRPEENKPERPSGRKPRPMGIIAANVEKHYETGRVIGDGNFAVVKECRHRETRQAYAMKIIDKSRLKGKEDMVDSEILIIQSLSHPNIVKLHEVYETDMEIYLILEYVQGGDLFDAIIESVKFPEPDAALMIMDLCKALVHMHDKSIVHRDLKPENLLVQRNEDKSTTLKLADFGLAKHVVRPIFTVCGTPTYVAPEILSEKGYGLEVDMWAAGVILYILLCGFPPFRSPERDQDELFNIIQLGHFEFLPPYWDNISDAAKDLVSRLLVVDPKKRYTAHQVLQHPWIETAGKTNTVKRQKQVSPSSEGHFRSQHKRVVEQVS", "note": "Protocols differ between the studies behind these lines."}
{"Structure (SMILES)": "O=C(NCCCN1CCOCC1)c1ccc(Nc2ncc(Cl)c(-c3ccc(Cl)s3)n2)cc1", "effect on": "binding", "technique": "competition with immobilised ligand", "tested at": "1 µM", "remaining binding [%]": 1.9}
{"Structure (SMILES)": "CN(C)c1ncnc(-c2ccc3nc(Nc4cc(CN5CCN(C(=O)CC(F)(F)F)CC5)ccn4)[nH]c3c2)c1Cl", "effect on": "cell-free assay", "technique": "competition with immobilised ligand", "tested at": "1 µM", "remaining binding [%]": 92}
{"Structure (SMILES)": "Cc1cnn2ncc(-c3ccnc(N(C)C)n3)c2c1", "effect on": "binding", "tested at": "1 µM", "remaining binding [%]": 93}
{"Structure (SMILES)": "O=C(NCC1CCOCC1)c1n[nH]cc1NC(=O)c1c(F)cccc1F", "effect on": "binding", "technique": "competition with immobilised ligand", "tested at": "1 µM", "remaining binding [%]": 61}
{"Structure (SMILES)": "CCN1CCN(Cc2ccc(C(=O)Nc3ccc(C)c(Oc4ccc5c(c4)CC(=O)N5)c3)cc2C(F)(F)F)CC1", "effect on": "binding", "technique": "competition with immobilised ligand", "tested at": "1 µM", "remaining binding [%]": 100}
{"Structure (SMILES)": "CN(C)c1nccc(-c2cnn3ncccc23)n1", "effect on": "binding", "tested at": "1 µM", "remaining binding [%]": 100}
{"Structure (SMILES)": "O=C(c1ccc(Nc2nccc(-c3cc4ccccc4s3)n2)cc1)N1CCC(N2CCCC2)CC1", "effect on": "binding", "technique": "competition with immobilised ligand", "tested at": "1 µM", "remaining binding [%]": 45}
{"Structure (SMILES)": "c1cnn2ncc(-c3ccnc(N4CCC45COC5)n3)c2c1", "effect on": "binding", "tested at": "1 µM", "remaining binding [%]": 100}
{"Structure (SMILES)": "Cn1cc(Cl)c2c(Oc3c(F)cc(Nc4cc(Cl)nc(N)n4)cc3F)ccnc21", "effect on": "cell-free assay", "technique": "competition with immobilised ligand", "tested at": "0.1 µM", "remaining binding [%]": 89}
{"Structure (SMILES)": "C=CC(=O)N1CCC(C(=O)NCC(=O)N2CCN(c3nc(-c4cnc(N)nc4C(F)F)nc(N4CCOCC4)n3)CC2)CC1", "effect on": "binding", "technique": "competition with immobilised ligand", "tested at": "1 µM", "remaining binding [%]": 96}
{"Structure (SMILES)": "c1cncc(-c2cccc(Nc3nccc(NC4CCCCC4)n3)c2)c1", "effect on": "binding", "technique": "competition with immobilised ligand", "tested at": "10 µM", "remaining binding [%]": 80}
{"Structure (SMILES)": "CC(C)(O)c1cncc(-c2nc3ccc(F)cc3n2C2CC2)c1", "effect on": "cell-free assay", "technique": "competition with immobilised ligand", "tested at": "1 µM", "remaining binding [%]": 100}
{"Structure (SMILES)": "N[C@@H]1CCN(c2nccc(-c3cnn4ncccc34)n2)C1", "effect on": "binding", "tested at": "1 µM", "remaining binding [%]": 100}
{"Structure (SMILES)": "CC1=C(C#N)[C@@H](c2ccc3[nH]nc(C)c3c2)C(C#N)=C(c2ccc(Cl)cc2)N1", "effect on": "cell-free assay", "technique": "competition with immobilised ligand", "tested at": "1 µM", "remaining binding [%]": 71.3}
{"Structure (SMILES)": "CN(C)c1nccc(-c2cnc3ncccn23)n1", "effect on": "binding", "tested at": "1 µM", "remaining binding [%]": 76}
{"Structure (SMILES)": "COc1ncc2cc3ccccc3nc2c1C#N", "effect on": "cell-free assay", "technique": "competition with immobilised ligand", "tested at": "5 µM", "remaining binding [%]": 100}
{"Structure (SMILES)": "COc1cnc(Nc2cccc(S(N)(=O)=O)c2)nc1N1CCN(c2ccccc2)C(=O)C1", "effect on": "binding", "technique": "competition with immobilised ligand", "tested at": "1 µM", "remaining binding [%]": 100}
{"Structure (SMILES)": "CNC(=O)c1ccc(Nc2ncc(C(F)(F)F)c(NCc3nccnc3N(C)S(C)(=O)=O)n2)cc1", "effect on": "cell-free assay", "technique": "competition with immobilised ligand", "tested at": "0.1 µM", "remaining binding [%]": 67}
{"Structure (SMILES)": "C[C@@H]1CCN(c2nccc(-c3cnn4ncccc34)n2)C1", "effect on": "binding", "tested at": "1 µM", "remaining binding [%]": 100}
{"Structure (SMILES)": "O=C(c1ccc(Nc2ncc(Cl)c(-c3cc4ccccc4s3)n2)cc1)N1CCC(N2CCCC2)CC1", "effect on": "binding", "technique": "competition with immobilised ligand", "tested at": "1 µM", "remaining binding [%]": 0.9}
{"Structure (SMILES)": "CCCCN(CCCC)C(=O)CN1C[C@@H](c2cc(OC)c3c(c2)OCO3)[C@H](C(=O)O)[C@H]1CC(C)(C)CCC", "effect on": "cell-free assay", "technique": "competition with immobilised ligand", "tested at": "1 µM", "remaining binding [%]": 100}
